This note sets out measurements from ChEMBL document CHEMBL1124697, “A new family of water-soluble, third generation antitumor platinum complexes” (J Med Chem, 1989).

In data set [1] the test system is P388. The data set is described as follows: Percent increase in life span when compound administered at 25.5 mg/kg against P388 leukemia cells in BDF1 mice. The data set is classed as functional, organism-based. Set-up: dose 25.5 mg/kg. Particulars: Mus musculus. In outline: (§1)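 BDF1 mice bearing P388, L1210 or cisplatin-resistant L1210 leukemia; ip dosing on days 1, 5 and 9 relative to tumor inoculation, 30-day observation. Median % ILS over controls at optimal dose plus % survivors; ≥25% ILS counted as active, ≥15% reduction in ILS or body weight over controls rated toxic.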

The test system of data set [2] is Colon 26. The data set is described as follows: Percent survivors when compound administered at 6.2 mg/kg against Colon 26 cells in balb/C mice. The format is functional, organism-based. Further details: dose 6.2 mg/kg. As to conditions: Mus musculus. The essentials: (§2)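 Colon 26 tumor in Balb/C mice. Dosing ip on days 1, 5 and 9 after tumor inoculation, with a 30-day observation period. Readouts are median % increase in life span over control mice and % survivors, given at the optimal dose. Activity threshold is ILS ≥25%. A ≥15% drop in ILS or body weight is rated toxic.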

Data set [3] relates to P388. Nature of the data set: Percent survivors when compound administered at 25.5 mg/kg against P388 leukemia cells in BDF1 mice. The data set is classed as functional, organism-based. Particulars: Mus musculus. Further details: dose 25.5 mg/kg. In outline: (§3)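 BDF1 mice inoculated with P388, L1210 or cisplatin-resistant L1210 leukemia. Compound given ip on days 1, 5 and 9 relative to tumor inoculation, and mice observed for 30 days. Median % increase in life span over controls and % survivors are reported at the optimal dose. Activity requires ILS ≥25%. Toxicity is rated when ILS or body weight is reduced by ≥15%.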

Data set [4] deals with L1210. The data set is described as follows: Percent survivors when compound administered at 12.5 mg/kg against L1210 leukemia cells in BDF1 mice. The format is functional, organism-based. Set-up: dose 12.5 mg/kg. As to conditions: Mus musculus. The essentials: as §3
Data set [5] relates to Colon 26. Nature of the data set: Percent in life span when compound administered at 6.2 mg/kg against Colon 26 cells in balb/C mice. The data set is classed as functional, organism-based. Set-up: dose 6.2 mg/kg. Particulars: Mus musculus. The essentials:
(§4)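 Colon 26 in Balb/C mice. Test agents given ip on days 1, 5 and 9 relative to tumor inoculation; mice observed 30 days. Median % increase in life span at optimal dose, with % survivors noted; ILS ≥25% over controls required for activity; ILS or body weight reduced ≥15% versus controls rated toxic.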

Data set [6] relates to B16. Nature of the data set: Percent increase in life span when compound administered at 0.4 mg/kg against B-16 melanoma cells in […] mice. Further details: dose 0.4 mg/kg. The data set is classed as functional, organism-based. As to conditions: Mus musculus. The essentials:
(§5)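 B-16 melanoma in […] mice; compounds given ip daily on days 1–9 relative to tumor inoculation, animals followed 60 days. Read-out median % increase in life span over controls at optimal dose with % survivors; activity threshold ILS ≥25%; ≥15% reduction in ILS or body weight versus controls rated toxic.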

Data set [7] concerns P388. Nature of the data set: Percent survivors when compound administered at 6.2 mg/kg against P388 leukemia cells in BDF1 mice. The format is functional, organism-based. Further details: dose 6.2 mg/kg. Particulars: Mus musculus. The essentials: as §3
In data set [8] the test system is Colon 26. Nature of the data set: Percent in life span when compound administered at 3.1 mg/kg against Colon 26 cells in balb/C mice. The format is functional, organism-based. Set-up: dose 3.1 mg/kg. As to conditions: Mus musculus. In outline:
as §4

The subject of data set [9] is Colon 26. The data set is described as follows: Percent survivors when compound administered at 3.1 mg/kg against Colon 26 cells in balb/C mice. The format is functional, organism-based. Further details: dose 3.1 mg/kg. As to conditions: Mus musculus. The essentials: as §2
The subject of data set [10] is P388. Nature of the data set: Percent increase in life span when compound administered at 6.2 mg/kg against P388 leukemia cells in BDF1 mice. Set-up: dose 6.2 mg/kg. Particulars: Mus musculus. The format is functional, organism-based. The essentials:
as §1

The subject of data set [11] is P388. The data set is described as follows: Percent survivors when compound administered at 12.5 mg/kg against P388 leukemia cells in BDF1 mice. The format is functional, organism-based. Further details: dose 12.5 mg/kg. Particulars: Mus musculus. In outline:
as §3

In data set [12] the test system is P388. The data set is described as follows: Percent increase in life span when compound administered at 12.5 mg/kg against P388 leukemia cells in BDF1 mice. Further details: dose 12.5 mg/kg. The data set is classed as functional, organism-based. Particulars: Mus musculus. In outline: as §1
For data set [13], the system named is Colon 26. The data set is described as follows: Percent survivors when compound administered at 50 mg/kg againstColon 26 cells in balb/C mice. The format is functional, organism-based. Further details: dose 50 mg/kg. Particulars: Mus musculus. In outline:
as §2

For data set [14], the system named is Colon 26. Nature of the data set: Percent in life span when compound administered at 100 mg/kg againstColon 26 cells in balb/C mice. The format is functional, organism-based. Set-up: dose 100 mg/kg. As to conditions: Mus musculus. The essentials:
as §4

In data set [15] the test system is L1210. Nature of the data set: Percent increase in life span when compound administered at 50 mg/kg against L1210 cisplatin resistant leukemia cells in BDF1 mice. The format is functional, organism-based. Set-up: dose 50 mg/kg. As to conditions: Mus musculus. The essentials: as §1
The test system of data set [16] is L1210. Nature of the data set: Percent increase in life span when compound administered at 50 mg/kg against L1210 leukemia cells in BDF1 mice. The data set is classed as functional, organism-based. Further details: dose 50 mg/kg. As to conditions: Mus musculus. In outline: as §1
The test system of data set [17] is B16. Nature of the data set: Percent survivors when compound administered at 12.5 mg/kg against B-16 melanoma cells in […] mice. The data set is classed as functional. As to conditions: Mus musculus. In outline:
(§6)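 Median % increase in life span versus controls and % survivors are recorded at the optimal dose. ILS ≥25% counts as active, and a ≥15% reduction in ILS or body weight counts as toxic.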

Data set [18] relates to L1210. Nature of the data set: Percent survivors when compound administered at 50 mg/kg against L1210 cisplatin resistant leukemia cells in BDF1 mice. The data set is classed as functional, organism-based. Set-up: dose 50 mg/kg. As to conditions: Mus musculus. The essentials: as §3
Data set [19] concerns Colon 26. The data set is described as follows: Percent survivors when compound administered at 100 mg/kg againstColon 26 cells in balb/C mice. As to conditions: Mus musculus. Further details: dose 100 mg/kg. The data set is classed as functional, organism-based. The essentials: as §2
Data set [20] concerns L1210. Nature of the data set: Percent survivors when compound administered at 50 mg/kg against L1210 leukemia cells in BDF1 mice. The format is functional, organism-based. Set-up: dose 50 mg/kg. Particulars: Mus musculus. In outline:
as §3

In data set [21] the test system is B16. Nature of the data set: Percent increase in life span when compound administered at 25 mg/kg against B-16 melanoma cells in […] mice. The data set is classed as functional, organism-based. Set-up: dose 25 mg/kg. As to conditions: Mus musculus. In outline: as §5
Data set [22] deals with B16. Nature of the data set: Percent survivors when compound administered at 25 mg/kg against B-16 melanoma cells in […] mice. Further details: dose 25 mg/kg. The data set is classed as functional, organism-based. Particulars: Mus musculus. In outline:
as §6

Data set [23] has as its system B16. The data set is described as follows: Percent increase in life span when compound administered at 12.5 mg/kg against B-16 melanoma cells in […] mice. Particulars: Mus musculus. The format is functional. The essentials:
as §6

Data set [24] in a line: Water solubility was determined. The format is ADME. As to conditions: buffer.
The subject of data set [25] is P388. Nature of the data set: Percent survivors when compound administered at 200 mg/kg against P388 leukemia cells in BDF1 mice. The format is functional, organism-based. Set-up: dose 200 mg/kg. As to conditions: Mus musculus. The essentials:
as §3

In data set [26] the test system is P388. The data set is described as follows: Percent increase in life span when compound administered at 200 mg/kg against P388 leukemia cells in BDF1 mice. The data set is classed as functional, organism-based. Set-up: dose 200 mg/kg. As to conditions: Mus musculus.

“And” between values parts separate entries of the source, which are not always exact repeats. Equal entries are not always repeated.

Turning to “Platinum:8,8-Dichloro-1,3-dioxa-7,9-diaza-spiro[4.5]decane”, the Increase was 160% in the data set with P388 [1] and 50% with Colon 26 [5]. Further, the Survivors in the data set on Colon 26 [2], in the data set on P388 [3] and with L1210 [4] was 0% throughout.
For “Platinum:9,9-Dichloro-2,4-dioxa-8,10-diaza-spiro[5.5]undecane”, the Increase is 27% in the data set on B16 [6], 41% in the data set with Colon 26 [8] and 173% in the data set with P388 [10]. Besides, the Survivors was 3% in the data set with P388 [7] and 0% in the data set with Colon 26 [9].
Turning to “Platinum:9,9-Dichloro-3-methyl-2,4-dioxa-8,10-diaza-spiro[5.5]undecane”, in the data set on P388 [11], the Survivors came to 1%. The Increase in the data set on P388 [12] was 136%.
Turning to “Platinum:Formic acid 9-formyloxy-2,4-dioxa-8,10-diaza-spiro[5.5]undec-9-yl ester”, the Survivors in the data set on Colon 26 [13] worked out at 0%; in the data set on B16 [17], 3%; in the data set on L1210 [18] it was 33%; in the data set on Colon 26 [19] it was 3%; with L1210 [20], 50%; in the data set with B16 [22], 0%. Moreover, the Increase was 127% in the data set with Colon 26 [14]; 168% with L1210 [15]; 172% in the data set with L1210 [16]; 64% and 84% with B16 [21]; 61% in the data set with B16 [23].
“Platinum:Formic acid 9-formyloxy-3-methyl-2,4-dioxa-8,10-diaza-spiro[5.5]undec-9-yl ester [listing 1 of 2 here]” returned a Water solubility in data set [24] of 100 mg/mL.
Take “Platinum:Formic acid 9-formyloxy-3-methyl-2,4-dioxa-8,10-diaza-spiro[5.5]undec-9-yl ester [listing 2 of 2 here]”: the Increase in the data set on B16 [21] turned out to be 62%; with P388 [26], 173%. Also, the figures for the Survivors in the data set with B16 [22] and in the data set on P388 [25] were 0% and 5%, respectively.
